The results in this text go back to ChEMBL document CHEMBL1926635, “Identification of novel molecular scaffolds for the design of MMP-13 inhibitors: a first round of lead optimization” (Eur J Med Chem, 2012).

Data set [1] has as its target Collagenase 3 (Homo sapiens, UniProt P45452). Kind of data set: Inhibition of human MMP13 using Mca-Lys-Pro-Leu-Gly-Leu-Dap(Dnp)-Ala-Arg-NH2 as substrate pre-incubated for 4 hrs before substrate addition measured every 15 secs for 15 mins by fluorimetry.
For data set [2], the target named is Stromelysin-1 (Homo sapiens, UniProt P08254). Kind of data set: Inhibition of human MMP3 using Mca-Arg-Pro-Lys-Pro-Val-Glu-Nva-Trp-Arg-Lys(Dnp)-NH2 as substrate pre-incubated for 4 hrs before substrate addition measured every 15 secs for 15 mins by fluorimetry. In a few lines:
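Pro-MMP-3 was activated with trypsin for 30 min at 37 °C, then quenched with soybean trypsin inhibitor. Enzyme at 5 nM final was pre-incubated with inhibitor for 4 h at 25 °C in Tris 50 mM pH 7.5, NaCl 150 mM, CaCl₂ 10 mM, 0.05% Brij-35 and 1% DMSO. Fluorescence was read at ex 325/em 395 nm, in triplicate. IC50 was fitted to Vi/Vo = 1/(1+[I]/IC50) from ≥5 concentrations giving 10–90% inhibition.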

Data set [3] has as its target T1, Interstitial collagenase (Homo sapiens, UniProt P03956).
T1 sequence (P03956 whole entry): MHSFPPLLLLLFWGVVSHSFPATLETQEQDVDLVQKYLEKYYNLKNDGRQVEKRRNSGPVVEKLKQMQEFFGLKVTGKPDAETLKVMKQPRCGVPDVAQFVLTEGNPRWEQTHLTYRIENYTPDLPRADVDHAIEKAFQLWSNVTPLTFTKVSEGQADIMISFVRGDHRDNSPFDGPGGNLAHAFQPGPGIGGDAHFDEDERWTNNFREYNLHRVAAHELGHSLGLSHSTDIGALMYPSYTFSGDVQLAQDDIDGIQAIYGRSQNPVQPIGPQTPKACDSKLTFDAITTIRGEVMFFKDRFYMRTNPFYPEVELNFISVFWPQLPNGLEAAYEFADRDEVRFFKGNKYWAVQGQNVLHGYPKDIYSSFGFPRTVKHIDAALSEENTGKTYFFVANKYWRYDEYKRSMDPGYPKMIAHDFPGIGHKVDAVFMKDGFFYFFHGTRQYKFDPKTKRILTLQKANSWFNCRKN
The data set is described as follows: Inhibition of human MMP1 using Mca-Lys-Pro-Leu-Gly-Leu-Dap(Dnp)-Ala-Arg-NH2 as substrate pre-incubated for 4 hrs before substrate addition measured every 15 secs for 15 mins by fluorimetry. The essentials:
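Pro-MMP-1 activated with APMA 2 mM for 2 h at 37 °C. Enzyme at 2.0 nM final was pre-incubated with inhibitor for 4 h at 25 °C in Tris 50 mM pH 7.5, NaCl 150 mM, CaCl₂ 10 mM, 0.05% Brij-35 and 1% DMSO. Read-out was fluorescence at ex 325/em 395 nm, in triplicate. IC50 was fitted to Vi/Vo = 1/(1+[I]/IC50) using ≥5 concentrations giving 10–90% inhibition.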

Data set [4] concerns the target 72 kDa type IV collagenase (Homo sapiens, UniProt P08253). The data set is described as follows: Inhibition of human MMP2 using Mca-Lys-Pro-Leu-Gly-Leu-Dap(Dnp)-Ala-Arg-NH2 as substrate pre-incubated for 4 hrs before substrate addition measured every 15 secs for 15 mins by fluorimetry. In a few lines: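 APMA 2 mM for 1 h at 37 °C activated the proenzyme. MMP-2 at 0.56 nM final was incubated with inhibitor for 4 h at 25 °C in pH 7.5 Tris buffer with NaCl, CaCl₂, 0.05% Brij-35 and 1% DMSO. Fluorescence was read at 325/395 nm, in triplicate. Percent inhibition was taken against the uninhibited control. IC50 came from ≥5 concentrations within 10–90% inhibition, fitted to Vi/Vo = 1/(1+[I]/IC50).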

The target in data set [5] is Matrix metalloproteinase-14 (Homo sapiens, UniProt P50281). Kind of data set: Inhibition of recombinant human MMP14 catalytic domain using Mca-Lys-Pro-Leu-Gly-Leu-Dap(Dnp)-Ala-Arg-NH2 as substrate pre-incubated for 4 hrs before substrate addition measured every 15 secs for 15 mins by fluorimetry. In a few lines:
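Catalytic domain used at 1 nM final and incubated with inhibitor for 4 h at 25 °C in Tris 50 mM pH 7.5, NaCl 150 mM, CaCl₂ 10 mM, 0.05% Brij-35 and 1% DMSO. Fluorescence was read at 325/395 nm, in triplicate. Percent inhibition was taken against the no-inhibitor control. IC50 was fitted to Vi/Vo = 1/(1+[I]/IC50) from ≥5 concentrations within 10–90% inhibition.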

A short description of data set [6]: Dissociation constant, pKa of the compound. Type of data set: physicochemical.

As usually defined, the IC50 is the concentration that inhibits the measured activity by half. As a reminder, the pKa is the pH at which an ionisable group is half protonated. A low value points to a stronger acid or weaker base.

Structures are written as SMILES.

Chain of Stromelysin-1 (P08254 whole entry): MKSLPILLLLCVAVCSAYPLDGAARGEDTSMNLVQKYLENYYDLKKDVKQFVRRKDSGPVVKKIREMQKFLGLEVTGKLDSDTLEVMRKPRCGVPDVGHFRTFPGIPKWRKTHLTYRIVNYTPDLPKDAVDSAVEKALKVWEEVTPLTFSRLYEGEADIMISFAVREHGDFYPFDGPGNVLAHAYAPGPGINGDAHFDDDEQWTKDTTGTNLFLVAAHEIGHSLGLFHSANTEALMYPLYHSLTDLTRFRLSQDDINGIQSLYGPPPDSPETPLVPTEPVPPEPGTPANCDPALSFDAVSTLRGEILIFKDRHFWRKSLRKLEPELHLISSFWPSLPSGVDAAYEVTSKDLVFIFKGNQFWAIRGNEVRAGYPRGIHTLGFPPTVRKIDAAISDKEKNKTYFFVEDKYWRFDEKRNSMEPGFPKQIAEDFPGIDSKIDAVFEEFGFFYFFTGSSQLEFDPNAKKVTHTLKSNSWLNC
Chain of 72 kDa type IV collagenase (P08253 whole entry): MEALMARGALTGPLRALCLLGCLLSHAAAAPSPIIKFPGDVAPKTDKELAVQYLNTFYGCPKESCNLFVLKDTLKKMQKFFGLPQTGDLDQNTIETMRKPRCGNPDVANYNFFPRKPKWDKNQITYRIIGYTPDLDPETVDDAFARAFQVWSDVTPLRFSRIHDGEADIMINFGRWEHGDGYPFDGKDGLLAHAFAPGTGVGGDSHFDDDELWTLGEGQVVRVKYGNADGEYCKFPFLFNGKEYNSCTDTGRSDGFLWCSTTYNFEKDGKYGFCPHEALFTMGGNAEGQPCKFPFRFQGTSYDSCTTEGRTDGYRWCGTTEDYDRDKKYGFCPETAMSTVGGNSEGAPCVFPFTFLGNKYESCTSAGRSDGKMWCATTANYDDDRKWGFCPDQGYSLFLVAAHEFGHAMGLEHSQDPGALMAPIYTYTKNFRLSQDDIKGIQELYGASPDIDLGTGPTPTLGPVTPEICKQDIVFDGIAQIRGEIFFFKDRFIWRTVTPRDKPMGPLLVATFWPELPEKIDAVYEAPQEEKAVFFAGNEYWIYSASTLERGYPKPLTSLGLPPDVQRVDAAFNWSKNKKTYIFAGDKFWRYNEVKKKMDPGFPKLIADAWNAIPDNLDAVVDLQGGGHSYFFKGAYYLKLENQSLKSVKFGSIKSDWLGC

The compound `O=C(O)c1cccc(-n2cc(-c3cc4cccc(O)c4oc3=O)[nH]c2=S)c1` showed an IC50 in data set [1] of 5.5 µM.
The same measure, in the same setting: then `COc1cc(Cl)cc2cc(-c3cn(-c4cccc(C(=O)O)c4)c(=S)[nH]3)c(=O)oc12`, with 4.9 µM; and `CCOC(=O)c1cccc(-n2cc(-c3cc4ccccc4oc3=O)[nH]c2=S)c1`, with more than 300 µM.
As for `O=C(O)CCCN1C(=O)S/C(=C\C=C\c2ccccc2)C1=O`, the IC50 in data set [2] is 110 µM; in data set [3] it was 93 µM; in data set [4], 2.7 µM; in data set [1], 22 µM; in data set [5] it was 21 µM. Besides, the pKa in data set [6] worked out at 3.89.
In the case of `O=C(O)c1cccc(-n2cc(-c3cc4ccccc4oc3=O)[nH]c2=S)c1`, the IC50 in data set [2] turned out to be 110 µM; in data set [3] it was 400 µM; in data set [4] it was 67 µM; in data set [5] it was 51 µM. Moreover, the pKa in data set [6] stood at 3.91.
As for `O=C(O)COc1ccccc1/C=C1/NC(=S)NC1=O`, the IC50 in data set [2] came out at 77 µM; in data set [3] it was 114 µM; in data set [4], 61 µM; in data set [1] it was 67 µM; in data set [5], 55 µM. Also, the pKa in data set [6] was 3.68.
Regarding `COc1ccc(-c2cs/c(=N\c3ccccc3)n2/N=C/c2ccccc2)cc1OC`, the IC50 in data set [2] came to 230 µM; in data set [3], 360 µM; in data set [4], 120 µM; in data set [1] it was 140 µM; in data set [5] it was 150 µM.
In turn, `CCOc1ccc(-c2ccc(S(=O)(=O)N[C@@H](C(=O)O)C3CCN(C(=O)OC(C)C)CC3)s2)cc1` showed a pKa in data set [6] of 2.55.
On to `O=c1oc2ccccc2cc1-c1cn(-c2ccccc2)c(S)n1`, for which it took 177 µM to reach half-maximal inhibition in data set [1] (IC50).
Take `COc1ccc(-c2ccc(/C=C3/SC(=S)N(CC(=O)O)C3=O)o2)cc1`: the IC50 in data set [2] was 850 µM; in data set [3], 860 µM; in data set [4] it was 350 µM; in data set [1] it was 120 µM; in data set [5], 310 µM. For the same compound, the pKa in data set [6] was 3.62.
For `C=CCc1cc(OC)c2oc(=O)c(-c3cn(-c4cccc(C(=O)O)c4)c(=S)[nH]3)cc2c1`, the IC50 in data set [1] turned out to be 4.9 µM.
In turn, `COc1ccc2oc(=O)c(-c3cn(-c4cccc(C(=O)O)c4)c(=S)[nH]3)cc2c1` displayed an IC50 in data set [1] of 3.2 µM.
